Bioassay records from PubChem.
FID counter = fluorescent intercalator displacement, NS3 helicase counter-screen; DNA fluorescent intercalator displacement, fluorescence; inhibition, % at 7.9 µM; actives 0.17% (n = 290,000); in the data active = inhibition above about 37%;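 also: 0% = vehicle and 100% = reference compound; higher means more ethidium bromide displaced from hairpin DNA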
RAD54 inh = inhibitors of human RAD54 branch migration; Q92698; RAD54 Holliday junction branch migration, FAM/BHQ fluorescence; actives 0.14% (n = 360,000); AID 602329; inhibition, % at 10.4 µM;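 active = mean normalized replicate activity at least 40 and at least half of replicates scoring 40 or more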;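 also: 0% = median of neutral control wells and 100% = median of positive control wells; inhibitors cause a drop in the FAM fluorescence signal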
Target sequence (Q92698 whole entry, looked up): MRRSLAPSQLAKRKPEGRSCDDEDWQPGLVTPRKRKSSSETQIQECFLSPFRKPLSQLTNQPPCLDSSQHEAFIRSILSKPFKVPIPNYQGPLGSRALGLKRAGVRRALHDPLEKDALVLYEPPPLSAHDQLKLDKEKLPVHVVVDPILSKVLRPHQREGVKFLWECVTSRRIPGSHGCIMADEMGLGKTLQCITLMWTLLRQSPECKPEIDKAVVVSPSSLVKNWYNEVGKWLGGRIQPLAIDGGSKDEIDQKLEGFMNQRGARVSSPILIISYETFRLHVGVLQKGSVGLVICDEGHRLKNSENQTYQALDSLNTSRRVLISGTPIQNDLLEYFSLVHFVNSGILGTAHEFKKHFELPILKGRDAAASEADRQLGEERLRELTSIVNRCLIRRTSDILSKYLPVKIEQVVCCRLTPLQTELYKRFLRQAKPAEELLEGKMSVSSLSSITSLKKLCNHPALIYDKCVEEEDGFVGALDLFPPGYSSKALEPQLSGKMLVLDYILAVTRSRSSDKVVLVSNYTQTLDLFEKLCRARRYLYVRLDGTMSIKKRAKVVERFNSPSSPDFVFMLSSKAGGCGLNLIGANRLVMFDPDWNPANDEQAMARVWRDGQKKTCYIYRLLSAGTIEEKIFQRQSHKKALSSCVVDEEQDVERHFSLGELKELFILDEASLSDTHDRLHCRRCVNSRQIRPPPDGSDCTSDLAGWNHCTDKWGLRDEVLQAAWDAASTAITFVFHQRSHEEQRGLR
UBC13 inh = blocks human UBC13 polyubiquitin chain formation | P61088 | TR-FRET | inhibition, % at 20 µM | actives 0.47% (n = 330,000); in the data active = inhibition above about 45%, passing the limit was not always enough
RAD52 anneal inh = RAD52 (human) annealing inhibition | P43351 | recombinant RAD52 DNA annealing, FRET fluorescence | inhibition, % at 18.7 µM | actives 0.46% (n = 360,000);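 active = every replicate showing at least 50% inhibition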
Apaf-1 inh = human Apaf-1 inhibition. O14727. reconstituted apoptosome caspase-3 activity, DEVD-Rh110 fluorescence. inhibition, % at 20 µM. actives 0.71% (n = 330,000); active = inhibition of at least 40% at 20 µM;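 also: plate controls were DMSO wells for no effect and DEVD-CHO caspase inhibitor wells for full effect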
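Material: biochemical Apaf-1 apoptosome reconstitution. Medium: Hepes buffer, pH 7.5. Also added: cytochrome c activation, bis-DEVD rhodamine 110 substrate. Timing: 30 min compound preincubation, 50 min activation, room temperature. Measured by: rhodamine 110 fluorescence at Ex 480/Em 540 nm.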
Neddyl block = inhibitors of human cullin neddylation | calls only at 25 µM | actives 0.58% (n = 360,000) | TR-FRET cullin neddylation, biochemical | P61081+Q13564; in the data active = inhibition above about 36%
Apaf-1 inh conf2 = Apaf-1 inhibition, single-dose confirmed; shares compounds with Apaf-1 inh; reconstituted apoptosome, caspase-3 DEVD-Rh110 fluorescence; inhibition, % at 20 µM; actives 25% (n = 1,800);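 active = mean inhibition of at least 40% at 20 µM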;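 also: plate controls were DMSO wells for no effect and DEVD-CHO caspase inhibitor control wells for full effect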
Rh110 quench = Rh110 signal interference in Apaf-1 inhibitor counter-screen | shares compounds with Apaf-1 inh | Rh110 fluorescence interference, quenched caspase reaction | activation (fluorescence interference), % at 20 µM | 1,800 tested, under 10 active;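 active = signal rise of 40% or more at 20 µM, treated as a fluorescence artifact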
Fluor interf inh = counter-screen for Apaf-1 inhibitors: fluorescence interference, dose response. shares compounds with Apaf-1 inh. fluorescence interference counterscreen, Apaf-1 assay format. IC50, µM. 460 tested, under 10 active. AID 588538; call rule not given here
An asterisk follows results filed as active; i = inactive; nt = no result shown. Compounds with a hit are over-represented: about 1.6% of the library has one in this group of screens.

SMILES	FID counter	RAD54 inh	UBC13 inh	RAD52 anneal inh	Apaf-1 inh	Neddyl block	Apaf-1 inh conf2	Rh110 quench	others
O=C(CCc1ccccc1)NNc1cc(N2CCCCC2)nc(N2CCCCC2)n1	-4.3	-3.8	-19.7	-3.0	60.4*	i	44.5*	4.3	Fluor interf inh=>100
CC(C)NC[C@@H](O)c1ccc(O)c(O)c1	0.5	-0.9	12.8	-20.5	42.7*	i	13.9	5.5
O=C(O)c1ccc(S(=O)(=O)/N=C2\C=C(Nc3ccccc3F)C(=O)c3ccccc32)cc1	-3.5	11.9	-168.2	6.5	96.3*	i	98.2*	-3.8	Fluor interf inh=>100
CCCCc1cc(=O)oc2cc(OCC(=O)NCCN3CCOCC3)c(Cl)cc12	-2.5	-4.6	-0.4	-7.3	60.8*	i	10.6	5.8
CC(C)C(=O)NC(c1cccs1)c1cc([N+](=O)[O-])c2cccnc2c1O (stereo not given)	-9.4	-3.5	-68.5	nt	68.3*	i	34.6	4.7
COc1ccc(S(=O)(=O)Nc2cccc3c2O[C@H](CN(C)S(C)(=O)=O)[C@H](C)CN([C@H](C)CO)C3=O)cc1	nt	-2.8	nt	1.7	nt	nt	nt	nt
CCOC(=O)C1Nc2ccccc2C2C(O)C(O)CC12 (stereo not given)	nt	i	-26.8	-378.3	65.9*	i	18.2	-6.5
O=C1C(C2=C(O)c3ccccc3C2=O)=Nc2ccccc21	-4.4	6.3	-93.9	nt	65.8*	i	99.1*	11.5	Fluor interf inh=>100
CCCCc1ccc(Nc2nc(CCC)cc(=O)[nH]2)cc1	-10.3	8.8	11.1	nt	40.0*	i	33.8	4.7
C[C@H]1CN([C@@H](C)CO)S(=O)(=O)c2ccc(-c3cccc(C#N)c3)cc2O[C@@H]1CN(C)Cc1cccc(F)c1	nt	-2.1	nt	-3.3	nt	nt	nt	nt
Cc1c(CCOC(=O)c2ccc(Cl)cc2Cl)sc[n+]1CC(=O)c1ccccc1	nt	nt	37.6	36.7	55.9*	i	8.2	10.4
CN(Cc1ccccc1)C(=O)CN1C(=O)NC(C)(c2ccc(C(C)(C)C)cc2)C1=O (stereo not given)	-35.9	-1.6	-14.4	-16.9	41.7*	i	20.5	4.5
C[C@H]1CN([C@@H](C)CO)C(=O)c2cccc(NS(=O)(=O)c3cccs3)c2O[C@@H]1CN(C)Cc1ccncc1	nt	-1.0	nt	-10.9	nt	nt	nt	nt
O=C(NNC(=O)c1cccc(C(F)(F)F)c1)c1ccc(-n2cnnn2)cc1	nt	-0.3	-3.7	-13.1	1.0	i	nt	nt
C[C@@H]1CN([C@@H](C)CO)C(=O)c2cc(NS(=O)(=O)c3ccccc3)ccc2O[C@@H](C)CCCCO[C@H]1CN(C)S(=O)(=O)c1ccc(Cl)cc1	nt	nt	nt	12.8	nt	nt	nt	nt
Cc1ccc(C(=O)NC(=S)Nc2c(C)ccc3nsnc23)cc1	-10.4	nt	-19.7	nt	15.1	i	nt	nt
O=C(OCc1nnc(-c2ccccc2)o1)c1ccc([N+](=O)[O-])s1	nt	5.3	-3.5	-14.1	47.2*	i	20.6	-2.5
Cc1cc(=O)oc2cc(NC(=O)c3ccc(OC(F)F)cc3)ccc12	-3.3	0.0	-2.4	-11.9	5.0	nt	nt	nt
Nc1ccc(C(=O)OCC(=O)N2c3ccccc3Sc3ccccc32)cc1[N+](=O)[O-]	4.3	-12.6	nt	nt	nt	i	nt	nt
NS(=O)(=O)c1ccc2c(c1)C1C=CCC1C(C1CC=CCC1)N2 (stereo not given)	-4.0	-6.8	-5.9	nt	46.7*	i	21.2	0.3
COC1=C(Nc2ccc(C)cc2)C(=O)c2ccccc2C1=O	5.3	nt	-135.1	-13.1	61.5*	i	10.9	0.5
O=C1c2ccccc2C(=O)N1Cc1nc2ccccc2c(=O)n1Cc1ccco1	nt	nt	-10.7	nt	-4.3	nt	nt	nt
CCN(Cc1ccccc1)C(=O)c1cccc(S(=O)(=O)N2CCN(c3ccc(F)cc3)CC2)c1	nt	nt	9.7	2.1	42.1*	i	38.8	0.1
C[C@H]1CN([C@@H](C)CO)C(=O)c2cc(Br)cnc2O[C@@H]1CN(C)C(=O)NC1CCCC1	nt	-1.8	nt	0.3	nt	nt	nt	nt
O=C(C1CCC1)N1CC(=O)N2[C@H](C1)[C@H](c1ccc(C#Cc3cccc(F)c3)cc1)[C@@H]2CO	nt	nt	nt	19.5	nt	nt	nt	nt
SMILES	FID counter	RAD54 inh	UBC13 inh	RAD52 anneal inh	Apaf-1 inh	Neddyl block	Apaf-1 inh conf2	Rh110 quench	others
Cc1noc(C)c1NC(=O)Nc1ccc2c(c1)CC(=O)N([C@@H](C)CO)C[C@@H](C)[C@@H](CN(C)S(=O)(=O)c1ccc(Cl)cc1)O2	nt	5.1	nt	3.0	nt	nt	nt	nt
O=C1C(N2CCOCC2)=C(n2nnc3ccccc32)C(=O)c2ccccc21	1.5	-2.2	-175.5	nt	93.6*	i	96.8*	9.7	Fluor interf inh=>100
Cn1c(SCC(=O)Nc2ccc3nc(SCC(=O)N4CCCC4)sc3c2)nnc1-c1ccccc1	-26.8	nt	-10.3	nt	65.8*	nt	11.7	-2.4
COc1cccc(-c2nc3ccccc3s2)c1O	-1.3	1.9	0.8	5.4	15.4	i	nt	nt
Cc1[nH]n(-c2ccccc2)c(=O)c1/C=N/NC(=O)c1cccc(F)c1	-18.0	-1.9	-1.3	-7.0	62.2*	i	67.0*	-0.2	Fluor interf inh=>100
O=S(=O)(Nc1cccc2cccnc12)c1ccccc1	-8.0	-5.7	-16.8	-4.0	13.0	nt	nt	nt
COC(=O)c1ccccc1-c1ccc(/C=C2\C(=O)N(c3ccccc3)N=C2c2ccccc2)o1	0.2	-19.2	-41.4	nt	62.3*	i	13.3	8.8
CC(Nc1cccc2ccccc12)C(=O)N/N=C/c1ccccn1 (stereo not given)	-12.1	-2.1	-115.8	nt	95.3*	i	5.6	7.9
Cc1ccc(-c2csc(N3CCN(c4cc5c(cc4Cl)nc(-c4ccncc4)n5CCN4CCCCC4)CC3)n2)cc1	-3.5	-0.4	12.8	-17.3	37.2	nt	nt	nt
COc1ccc(CC(=O)N(C)CC(=O)Nc2c(C)cccc2C)cc1S(=O)(=O)N1CCOCC1	nt	-0.6	40.5	-10.0	59.7*	i	39.3	5.1
Cc1ccc(S(=O)(=O)Nc2ccc3c(c2)CC(=O)N([C@H](C)CO)C[C@@H](C)[C@H](CN(C)Cc2ccc(-c4ccccc4)cc2)O3)cc1	nt	-0.8	12.2	15.9	41.0*	i	-2.0	7.2
CCCSc1cc(NCCOC(C)=O)c([N+](=O)[O-])c2nonc12	1.6	nt	-18.7	nt	7.2	i	nt	nt
Cc1ccc2[nH]c3c(c2c1)CN(C(=O)CN1CCCc2ccccc21)CC3	0.7	-3.1	-29.2	nt	78.5*	i	15.1	8.0
CCCN1C[C@@H](C)[C@H](OC)CN(C)C(=O)c2ccc(NC(=O)c3cccc(OC)c3)cc2OC[C@@H]1C	nt	nt	nt	5.9	nt	nt	nt	nt
Cc1ccc(NC(=O)c2cc(S(=O)(=O)NCCC3=CCCCC3)ccc2F)cc1F	-2.5	nt	-1.1	nt	5.6	i	nt	nt
C[C@@H]1CN([C@H](C)CO)C(=O)c2cccc(NC(=O)c3ccncc3)c2O[C@H]1CN(C)Cc1ccc(-c2ccccc2)cc1	nt	-1.5	nt	-22.1	nt	nt	nt	nt
CCOc1c(O)ccc(/C=C2\SC(=S)NC2=O)c1[N+](=O)[O-]	2.3	nt	-45.1	-23.8	55.5*	i	55.0*	4.8	Fluor interf inh=>100
CCOc1cc(NCc2ccccc2)c2ncn(C(C)C)c2c1	nt	-6.6	19.9	-26.9	41.7*	i	53.8*	6.5	Fluor interf inh=>100
